According to ChEMBL document CHEMBL1124947, “Cationic antiprotozoal drugs. Trypanocidal activity of 2-(4'-formylphenyl)imidazo[1,2-a]pyridinium guanylhydrazones and related derivatives of quaternary heteroaromatic compounds” (J Med Chem, 1990):

Assays:
Type in all cases: functional
Mus musculus [1] = test: Trypanocidal Activity at I.C.E. value 0.34 when administered subcutaneously.
In short: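 Blood-stage T. rhodesiense infection came from a standard inoculum lethal to all untreated mice. Drug was given by subcutaneous injection to groups of five mice. Survival beyond 30 days counted as cure. […] Sub-curative doses scored 0, and data were normalized at each dose.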

Mus musculus [2] = test: Trypanocidal Activity at I.C.E. value >0.3 when administered perorally.
Mus musculus [3] = test: Trypanocidal Activity at I.C.E. value 0.59 when administered perorally.
Mus musculus [4] = test: Trypanocidal Activity at I.C.E. value 0.85 when administered subcutaneously.
In short: (§1)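 Mice, in groups of five per dose, were given a standard inoculum of blood-stage T. rhodesiense that is lethal to all untreated controls, then dosed subcutaneously. Usually 11 dose levels were used (2^n × 0.42 mg/kg).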

Mus musculus [5] = test: Trypanocidal Activity at I.C.E. value 0.89 when administered subcutaneously.; in short: as §1
[6] = tested on: Trypanosoma brucei rhodesiense; test: In Vitro measurement of inhibition of thymidine uptake in cell culture of Trypanosoma rhodesiense; settings: read-out: ID50 (the source's name)
In short: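 Parasites harvested from infected rats and incubated 3 h across a drug concentration series, usually 0.1–100 µg/mL. Incorporation of radiolabeled thymidine measured. ID50 is the concentration (µg/mL) producing 50% inhibition.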

[7] = tested on: Trypanosoma brucei rhodesiense; test: In Vitro measurement of inhibition of leucine uptake in cell culture of Trypanosoma rhodesiense; settings: read-out: ID50 (the source's name)
In short: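 Trypanosomes harvested from infected rats, cultured 3 h with several concentrations of drug, usually 0.1–100 µg/mL. Radiolabeled L-leucine uptake measured. ID50 is the concentration in µg/mL giving 50% inhibition of incorporation.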

Mus musculus [8] = test: Trypanocidal Activity at I.C.E. value 0.19 when administered perorally.
Mus musculus [9] = test: Trypanocidal Activity at I.C.E. value 0.64 when administered subcutaneously.; in short: as §1

In the case of Br.CC/N=C(\NCC)N/N=C/C=C/c1ccc(-c2cn3ccccc3[n+]2C)cc1.[Br-], the CD50 (Mus musculus [1]) is reported as 13 mg/kg and the CD50 (Mus musculus [2]) is reported as 53 mg/kg.

C[n+]1c(-c2ccc(/C=N/NC(=N)NO)cc2)cn2ccccc21.Cc1ccc(S(=O)(=O)O)cc1.Cc1ccc(S(=O)(=O)[O-])cc1 was tested, and the CD50 (Mus musculus [3]) was 6.6 mg/kg and the CD50 (Mus musculus [4]) was 0.8 mg/kg.

For C[n+]1c(/C=C/c2ccc(/C=N/NC(=N)N)cc2)cn2ccccc21.Cc1ccc(S(=O)(=O)O)cc1.Cc1ccc(S(=O)(=O)[O-])cc1, the CD50 (Mus musculus [5]) was 0.1 mg/kg, the IC50 [6] was 2.7 µg/mL and the IC50 [7] was 9.3 µg/mL.

For Br.C[n+]1c(COc2ccc(/C=N/NC3=NCCCN3)cc2)cn2cc(C(F)(F)F)ccc21.[Br-], the CD50 (Mus musculus [8]) was 106 mg/kg, the CD50 (Mus musculus [9]) was 1.6 mg/kg and the IC50 [6] was 0.4 µg/mL. It also gave an IC50 [7] of 0.5 µg/mL.
